Measured values as given in ChEMBL document CHEMBL4118256, “Second Generation of Mannich Base-Type Derivatives with in Vivo Activity against Trypanosoma cruzi” (J Med Chem, 2018).

What was measured:
[1] = Selectivity index, ratio of IC50 for African green monkey Vero cells to IC50 for Trypanosoma cruzi MHOM/Pe/2011/Arequipa DTU 5 epimastigotes; type: toxicity; settings: read-out: Ratio IC50
How it was run: (§1)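 SI is Vero IC50 divided by the IC50 for the stated parasite form. For Vero cytotoxicity, cells were seeded at 1.25×10^4 mL^-1 with compounds at 1000–1 µM, incubated 48 h, then given resazurin for a further 24 h (72 h total), with absorbance read at 570/600 nm. Triplicate, four determinations.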

[2] = tested on: Trypanosoma cruzi; assay: Trypanocidal activity against Trypanosoma cruzi MHOM/Pe/2011/Arequipa DTU 5 epimastigotes after 48 hrs by resazurin dye based assay; type: functional, organism-based; settings: MHOM/Pe/2011/Arequipa DTU 5, 48 h
How it was run: (§2)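 Exponential-phase epimastigotes were seeded at 5×10^5 mL^-1 with compounds at 100–0.2 µM (DMSO 0.01% v/v) at 28 °C. After 48 h, resazurin was added for another 24 h. SDS was then added and absorbance read at 570 and 600 nm.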

[3] = tested on: Trypanosoma cruzi; assay: Trypanocidal activity against Trypanosoma cruzi TINF/CH/1956/Tulahuen DTU 6 epimastigotes after 48 hrs by resazurin dye based assay; type: functional, organism-based; settings: TINF/CH/1956/Tulahuen DTU 6, 48 h; how it was run: as §2
[4] = tested on: Trypanosoma cruzi; assay: Trypanocidal activity against Trypanosoma cruzi IRHOD/CO/2008/SN3 DTU 1 epimastigotes after 48 hrs by resazurin dye based assay; type: functional, organism-based; settings: IRHOD/CO/2008/SN3 DTU 1, 48 h; how it was run: as §2
[5] = tested on: Vero; assay: Cytotoxicity against African green monkey Vero cells assessed as reduction in cell viability after 72 hrs by resazurin dye based assay; settings: Chlorocebus sabaeus
How it was run: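 Vero monkey kidney cells grown at 37 °C, 5 % CO2, in RPMI with 10 % heat-inactivated FBS. Seeded at 1.25 × 10^4 mL-1 with compound at 1000 to 1 µM (DMSO 0.01 % v/v). After 48 h, resazurin added for a further 24 h, then SDS. Absorbance read at 570/600 nm. IC50 from triplicates in four separate determinations.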

[6] = Selectivity index, ratio of IC50 for African green monkey Vero cells to IC50 for Trypanosoma cruzi IRHOD/CO/2008/SN3 DTU 1 epimastigotes; type: toxicity; settings: read-out: Ratio IC50; how it was run: as §1
[7] = Selectivity index, ratio of IC50 for African green monkey Vero cells to IC50 for Trypanosoma cruzi TINF/CH/1956/Tulahuen DTU 6 epimastigotes; type: toxicity; settings: read-out: Ratio IC50; how it was run: as §1

Compound | selectivity ratio [1] | IC50 [2] | IC50 [3] | IC50 [4] | IC50 [5] | selectivity ratio [6] | selectivity ratio [7]
Cc1ccc(C(=O)CCN2CCN(c3ccc(F)cc3)CC2)cc1 | 1.3 | 43.5 µM | 25 µM | 78.8 µM | 55.4 µM | 0.7 | 2.2
COc1ccc(C(=O)CCN2CCN(Cc3cccc(F)c3)CC2)cc1OC | 0.5 | 49 µM | 40.8 µM | 48 µM | 22.4 µM | 0.5 | 0.6
COc1ccccc1N1CCN(CCC(=O)c2ccc(F)cc2)CC1 | 0.4 | 58.3 µM | 45.6 µM | 40.5 µM | 24 µM | 0.6 | 0.5
O=C(CCN1CCN(c2ccc(C(F)(F)F)cc2)CC1)c1ccccc1 | 1.2 | 12.8 µM | 24.9 µM | 16.2 µM | 15.7 µM | 1 | 0.6
O=C(CCN1CCN(c2ccc(F)cc2)CC1)c1ccc(C(F)(F)F)cc1 | 0.8 | 36.9 µM | 60.3 µM | 66.4 µM | 28.5 µM | 0.4 | 0.5
O=C(CCN1CCN(c2ccc([N+](=O)[O-])cc2)CC1)c1ccc(F)c(Cl)c1 | 3.4 | 34.2 µM | 41.5 µM | 51 µM | 116 µM | 2.3 | 2.8
COc1ccc(N2CCN(CCC(=O)c3ccc(F)cc3)CC2)cc1 | 1.3 | 24.5 µM | 38.9 µM | 22.2 µM | 31.9 µM | 1.4 | 0.8
COc1ccc(C(=O)CCN2CCN(c3ccc([N+](=O)[O-])cc3)CC2)cc1OC | 1.1 | 94.5 µM | 105 µM | 174 µM | 105 µM | 0.6 | 1
O=C(CCN1CCN(c2ccc(C(F)(F)F)cc2)CC1)c1ccc(F)c(Br)c1 | 1.4 | 46.6 µM | 25.6 µM | 20.8 µM | 66.8 µM | 3.2 | 2.6
COc1ccc(C(=O)CCN2CCN(Cc3ccccc3)CC2)cc1OC | 1.6 | 29.5 µM | 46.2 µM | 55.2 µM | 47.5 µM | 0.9 | 1
O=C(CCN1CCN(c2ccc([N+](=O)[O-])cc2)CC1)c1ccc(Br)cc1 | 2.9 | 27.2 µM | 46.2 µM | 39.7 µM | 79.8 µM | 2 | 1.7
COc1ccc(C(=O)CCN2CCN(c3ccc(C(F)(F)F)cc3)CC2)cc1OC | 4.1 | 59 µM | 33.9 µM | 27.8 µM | 242 µM | 8.7 | 7.2
COc1ccc(C(=O)CCN2CCN(c3ccc(Cl)cc3)CC2)cc1OC | 2.1 | 90.3 µM | 36.6 µM | 43.9 µM | 185 µM | 4.2 | 5.1
O=C(CCN1CCN(c2ccc(F)cc2)CC1)c1ccc(Cl)c(F)c1 | 2.7 | 39.5 µM | 46.2 µM | 75.3 µM | 105 µM | 1.4 | 2.3
O=C(CCN1CCN(c2ccc(F)cc2)CC1)c1ccc(F)c(Br)c1 | 9.1 | 38.8 µM | 41.4 µM | 42.4 µM | 352 µM | 8.3 | 8.5
COc1ccc(C(=O)CCN2CCN(c3ccc(C(F)(F)F)cc3)CC2)cc1 | 1.9 | 72.9 µM | 44 µM | 32.3 µM | 135 µM | 4.2 | 3.1
O=C(CCN1CCN(c2ccc(Cl)cc2)CC1)c1ccc(C(F)(F)F)cc1 | 1 | 52.7 µM | 39.1 µM | 38.2 µM | 54.2 µM | 1.4 | 1.4

Compound | selectivity ratio [1] | IC50 [2] | IC50 [3] | IC50 [4] | IC50 [5] | selectivity ratio [6] | selectivity ratio [7]
O=C(CCN1CCN(c2ccccc2F)CC1)c1ccc(F)cc1 | 1.3 | 37.9 µM | 53.5 µM | 52.6 µM | 49.5 µM | 0.9 | 0.9
COc1ccc(C(=O)CCN2CCN(Cc3cccc(C)c3)CC2)cc1OC | 2.7 | 19.4 µM | 28.4 µM | 24.1 µM | 52 µM | 2.2 | 1.8
O=C(CCN1CCN(c2ccc([N+](=O)[O-])cc2)CC1)c1ccc(OC(F)(F)F)cc1 | 2.3 | 41.1 µM | 52.1 µM | 95 µM | 93.2 µM | 1 | 1.8
O=C(CCN1CCN(c2ccc(C(F)(F)F)cc2)CC1)c1ccc(OC(F)(F)F)cc1 | 1.3 | 51.2 µM | 86.3 µM | 38.4 µM | 64.9 µM | 1.7 | 0.8
O=C(CCN1CCN(c2ccc(F)cc2)CC1)c1ccc(Br)cc1 | 4.4 | 22.5 µM | 49.5 µM | 56.8 µM | 99.5 µM | 1.8 | 2
O=C(CCN1CCN(c2ccc(Cl)cc2)CC1)c1ccc(F)c(F)c1 | 5.6 | 15.4 µM | 46.2 µM | 13.7 µM | 86.2 µM | 6.3 | 1.9
O=C(CCN1CCN(c2ccc([N+](=O)[O-])cc2)CC1)c1ccc(F)c(F)c1 | 1.4 | 85.2 µM | 53.1 µM | 160 µM | 122 µM | 0.8 | 2.3
O=C(CCN1CCN(c2ccc([N+](=O)[O-])cc2)CC1)c1ccc(Cl)c(F)c1 | 3.8 | 23.8 µM | 15.5 µM | 32.4 µM | 89.2 µM | 2.8 | 5.7
O=C(CCN1CCN(c2ccc(F)cc2)CC1)c1ccc(F)c(Cl)c1 | 7.3 | 25.3 µM | 37.1 µM | 41.6 µM | 185 µM | 4.5 | 5
O=C(CCN1CCN(c2ccc(Cl)cc2)CC1)c1ccc(OC(F)(F)F)cc1 | 2.3 | 42.2 µM | 61.8 µM | 34.1 µM | 95.6 µM | 2.8 | 1.5
O=C(CCN1CCN(c2ccc(C(F)(F)F)cc2)CC1)c1ccc(F)c(F)c1 | 0.4 | 33.4 µM | 54.1 µM | 28.8 µM | 14 µM | 0.5 | 0.3
O=C(CCN1CCN(c2ccc(C(F)(F)F)cc2)CC1)c1ccc(F)c(Cl)c1 | 3.4 | 21.6 µM | 29 µM | 45 µM | 74.5 µM | 1.7 | 2.6
COc1ccc(C(=O)CCN2CCN(c3ccc(F)cc3)CC2)cc1OC | 1.1 | 154 µM | 103 µM | 61.5 µM | 175 µM | 2.8 | 1.7
O=C(CCN1CCN(c2ccc([N+](=O)[O-])cc2)CC1)c1ccc(F)cc1 | 1.7 | 65.8 µM | 78.1 µM | 54.5 µM | 110 µM | 2 | 1.4
O=C(CCN1CCN(c2ccc(C(F)(F)F)cc2)CC1)c1ccc(C(F)(F)F)cc1 | 2 | 24.3 µM | 43 µM | 34.7 µM | 49.2 µM | 1.4 | 1.1
O=C(CCN1CCN(c2ccc(C(F)(F)F)cc2)CC1)c1ccc(Br)cc1 | 2.6 | 30 µM | 28.5 µM | 28.3 µM | 78.8 µM | 2.8 | 2.8
Cc1ccc(C(=O)CCN2CCN(c3ccc(C(F)(F)F)cc3)CC2)cc1 | 9.8 | 14.2 µM | 22.5 µM | 17.6 µM | 140 µM | 7.9 | 6.2
